Laboratory results: ChEMBL document CHEMBL2311305, “Antiproliferative potency of novel benzofuran-2-carboxamides on tumour cell lines: cell death mechanisms and determination of crystal structure” (Eur J Med Chem, 2013)

Key:
[1] = system: SK-BR-3; experiment: Cytotoxicity against human SKBR3 cells after 72 hrs by MTT assay; format: functional, cell-based; conditions: SK-BR-3, 72 h
Method in brief: (§1)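 Cells seeded at 3000-6000 per well on day 0, according to cell line doubling time. Compound added in five 10-fold dilutions, 72-h incubation, then MTT colorimetric read-out. Absorbances converted to percentage growth by NCI formulae. IC50 obtained by linear regression between the concentrations bracketing PG 50; ">100" assigned when no concentration reaches it. Quadruplicate points, three independent experiments.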

[2] = system: SW-620; experiment: Cytotoxicity against human SW620 cells after 72 hrs by MTT assay; format: functional, cell-based; method in brief: as §1
[3] = system: MIA PaCa-2; experiment: Cytotoxicity against human MIAPaCa2 cells after 72 hrs by MTT assay; format: functional, cell-based; method in brief: as §1
[4] = system: MCF7; experiment: Cytotoxicity against human MCF7 cells after 72 hrs by MTT assay; format: functional, cell-based; method in brief: as §1
[5] = system: WI-38; experiment: Cytotoxicity against human WI38 cells after 72 hrs by MTT assay; format: cell-based; method in brief: as §1
[6] = system: HeLa; experiment: Cytotoxicity against human HeLa cells after 72 hrs by MTT assay; format: functional, cell-based; method in brief: as §1

SMILES	IC50 [1]	IC50 ([2]; Homo sapiens, SW-620, 72 h)	IC50 ([3]; Homo sapiens, MIA PaCa-2, 72 h)	IC50 ([4]; Homo sapiens, MCF7, 72 h)	IC50 ([5]; Homo sapiens, WI-38, 72 h)	IC50 ([6]; Homo sapiens, HeLa, 72 h)	IC50 ([2]; sw-620)	IC50 ([3]; mia paca-2)	IC50 ([4]; mcf7)	IC50 ([5]; wi-38)	IC50 ([6]; hela)
N#Cc1ccc2nc(NC(=O)c3cc4ccccc4o3)sc2c1	> 100 µM	> 100 µM	> 100 µM	21.5 µM	34.9 µM	89.6 µM					
O=C(Nc1ccc(C2=NCCN2)cn1)c1cc2ccccc2o1	> 100 µM	67.1 µM	> 100 µM	> 100 µM	68.7 µM	71.9 µM					
CC(=O)Nc1ccc(NC(=O)c2cc3ccccc3o2)cc1	> 100 µM	> 100 µM	> 100 µM	45.1 µM	71.2 µM	77.3 µM					
CN(C)c1ccc(NC(=O)c2cc3ccccc3o2)cc1							86 µM	> 100 µM	35.6 µM	> 100 µM	83.7 µM
